Measured values reported in ChEMBL document CHEMBL3588831, “Synthesis and in Vivo Evaluation of [123I]Melanin-Targeted Agents” (J Med Chem, 2015).

Assays:
[1] = Drug distribution in eyes of C57BL/6J mouse bearing mouse B16F0 cells at 18 to 20 MBq, iv measured over 72 hrs by SPECT imaging study; type: ADME, organism-based, Eye; settings: in vivo
Summary of the method: (§1)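 Female C57BL/6J mice (5–6 weeks) were inoculated s.c. on the left flank with 3 × 10^5 B16F0 cells in PBS and used after 11 days, with tumors 2–12 mm. Each received 18–20 MBq in 100 μL by lateral tail vein (n = 3 per tracer). Planar SPECT was done under isoflurane at 10–60 min, 3, 6, 24, 48 and 72 h. ROI pixel values were decay-corrected.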

[2] = Retention time of the compound by HPLC method; type: physicochemical
Brain [3] = assay: Drug distribution in brain of C57BL/6J mouse bearing mouse B16F0 cells at 18 to 20 MBq, iv measured over 72 hrs by SPECT imaging study; type: ADME, organism-based; settings: in vivo
Summary of the method: (§2)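 Female C57BL/6J mice bearing s.c. B16F0 tumors (11 days growth) received 18−20 MBq in 100 μL via lateral tail vein (n = 3). Isoflurane anesthesia (5% induction, 2−2.5% maintenance) on a 37 °C heating pad. Planar γ-camera imaging at 10−60 min (5 min frames), 3 and 6 h, 24, 48 and 72 h. Radioactivity localization assessed visually.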

[4] = Drug distribution in thyroid gland of C57BL/6J mouse bearing mouse B16F0 cells at 18 to 20 MBq, iv after 72 hrs by SPECT imaging study; type: ADME, organism-based; settings: in vivo; summary of the method: as §1
[5] = Drug distribution in thyroid gland of C57BL/6J mouse bearing mouse B16F0 cells at 18 to 20 MBq, iv after 24 hrs by SPECT imaging study; type: ADME, organism-based; settings: in vivo; summary of the method: as §1
[6] = Drug distribution in thyroid gland of C57BL/6J mouse bearing mouse B16F0 cells at 18 to 20 MBq, iv after 3 hrs by SPECT imaging study; type: ADME, organism-based; settings: in vivo; summary of the method: as §1
Brain [7] = assay: Drug distribution in brain of C57BL/6J mouse bearing mouse B16F0 cells at 18 to 20 MBq, iv within 1 hr by SPECT imaging study; type: ADME, organism-based; settings: in vivo; summary of the method: as §2

Row | Compound | Drug uptake [1] | Retention_time [2] [min] | Drug uptake (Brain [3]) | Drug uptake [4] | Drug uptake [5] | Drug uptake [6] | Drug uptake (Brain [7])
1 | O=C(CN1Cc2ccccc2C1=O)N1CCN(Cc2ccc([123I])cc2)CC1 | Active | 17.3 | Not Active |  |  |  | 
2 | O=C1c2ccccc2CN1CC(=O)N1C[C@@H]2C[C@H]1CN2Cc1ccc([123I])cc1 | Active | 15.9 | Not Active | Active |  |  | 
3 | O=C(c1cccnc1)N1CCN(Cc2ccc([123I])cc2)CC1 | Active | 16 | Not Active |  | Active |  | 
4 | CCN(CC)CCNC(=O)c1cnc2cc([123I])ccc2n1 | Active | 15.7 | Active |  |  | Active | Active
5 | O=C(CN1Cc2ccccc2C1=O)N1CCCN(Cc2ccc([123I])cc2)CC1 | Active | 14.5 | Not Active | Active |  |  | 
